# Results as given in the EternaBench riboswitch data.
# System: MS2 coat protein
# Assay: apparent Kd, MS2 coat protein; higher = weaker binding; RNA-MaP array; FMN 200 µM where present
# Summary of the method: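 Binding was read on Illumina sequencing-chip clusters where stalled E. coli RNA polymerase had transcribed each design. A titration of SNAP-549-labelled MS2 coat protein began at 0.7 or 1.5 nM and doubled to 3 µM, once without ligand and once with constant ligand, in 100 mM Tris-HCl pH 7.5, 80 mM KCl, 4 mM MgCl2, BSA, DTT, yeast tRNA and Tween-20. The apparent Kd is the median of filtered per-cluster binding-curve fits, based on green signal normalised to red-channel RNA signal and control-cluster median Fmax.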
# [1] = designed as: OFF switch for flavin mononucleotide, no ligand
# [2] = ligand present: flavin mononucleotide, designed as: OFF switch for flavin mononucleotide
# [3] = designed as: ON switch for flavin mononucleotide, no ligand
# [4] = ligand present: flavin mononucleotide, designed as: ON switch for flavin mononucleotide
Sequence,apparent Kd [1] [nM],apparent Kd [2] [nM],apparent Kd [3] [nM],apparent Kd [4] [nM]
AAUUAUUUUUGAGGAUAUGGUGGUGAAACACCACCAGAAGGCGAAAUAAACAUGAGGAUCACCCAUGUGAGCCUGAUGCUUAUG,21.1,55.8,–,–
AAUUAUUUUUGAGGAUAUUGUGGUGAAACACCACAAGAAGGCAAGAUACACAUGAGGAUCACCCAUGUGAGCCUGAUGCUUAUG,17.1,21.3,–,–
AAUUCACAUGAGGAUCACCCAUGUCAGGAUAUGGUUUCACGUUUUUCUUUGCUUGAGGCCAGAAGGGACAGCUA,62.8,68.5,–,–
AAUUCUAGGGUCAGCCUUAACACAUGAGGAUCACCCAUGUACAGAAGGCGAAGCAAAUGGACACUCGAGGAUAUGUACACUCCG,6.22,8.01,–,–
AAUUGAAACGUAGGAUAUCGCACAAAUCUAAAACGAGAAGGACGUACAUGAGGAUCACCCAUGUUAAAUGGUGUAGAUUAGAUG,543,636,–,–
AAUUGAAACGUAGGAUAUCGCUAUAAAUUAACACGAGAAGGACGUACAUGAGGAUCACCCAUGUUAAAUGGUGUAGUUUAGUUG,32.8,95.5,–,–
AAUUGACCUGUCAGGAUAUAGAGGGAGACUUACAUCUAGAAGGGACAUGAGGAUCACCCAUGUCAGUUGAGACA,19.8,22.6,–,–
AAUUGAGAGCAGGAUAUAUUCCUGAUGUAUGAAGUAGAAGGGCUCACAUGAGGAUCACCCAUGUGAUCCUGAAU,16.1,18,–,–
AAUUUACAUGAGGAUCACCCAUGUCAGGAUAUGGUUUUAUUUUUUUUUUUUUUUGAUUCCAGAAGGGACAGUUA,21.1,19.7,–,–
AAUUUACAUGAGGAUCACCCAUGUGAGGAUAUGAUACUAUGUACUUCGGUACAUAGUAUCAGAAGGCAUGUGGA,129,37.1,–,–
AAUUUUUAACAGAAGGCGUUUAUAGUUAAGUUACGAGGAUAUGUUUUACAUGAGGAUCACCCAUGUUACUAGGGUAGUAUAUAU,–,–,42.4,30.8
ACAAAGGUAGGAUAUCGGACUAUGGACAUGAGGAUCACCCAUGUGCGUCCAAUGCCCAACCGAGAAGGACCAACAG,47.1,89,–,–
ACAAAUGGAGGAUAUACAUGAGGAUCACCCAUGUAUAUCCUACAUGUGUGAUAAUAAUGUAGAAGGCCAUUUGA,13.7,12,–,–
ACAAAUGGAGGAUAUACAUGAGGAUCACCCAUGUUUAUCCUACAUAUGUGAUCCUCAUGUAGAAGGCCAUUUGA,11.4,10.8,–,–
ACAAAUGGAGGAUAUACAUGAGGAUCACCCAUGUUUAUCCUACAUGUGUGAUAAUAAUGUAGAAGGCCAUAUGA,15.9,12.5,–,–
ACAAGAUCAGGAUAUACAUGAGGAUCACCCAUGUAUAUAAAAAAAGGGCUUUCUACAUGUAGAAGGGAUCUUGU,29.9,37,–,–
ACAAUAAACUAGAAGGUGGUGAUACAUGAGGAUCACCCAUGUAUAGUACUGAGGAUAUGGAUGAUUGAAGUGAAUAUCGUAGCA,–,–,111,86
ACACAGCGAGGAUAUACAUGAGGAUCACCCAUGUGGUGGCGGUUACGGUAGGACUAGUGUAGAAGGUGCCGUGG,480,414,–,–
ACACAUGAGGAUCACCCAUGUACGCGCUGACAGGAGGUCUCACAGGAUAUAUGUGGUGAUGCUACAUAGAAGGGUGAUACCGCG,–,–,233,49.5
ACACGGUAUGUAGGAUAUGCAUAGCAUUGCUAUGCAGAAGGACAUGAGGAUCACCCAUGUAUGUAUUCCAUACUAAUCCCGUGC,6.03,6,–,–
ACACUGCGAGGAUAUACAUGAGGAUCACCCAUGUGUCGGCAGGUACGGUAGCACUAGUGUAGAAGGCGCAUUGG,24.6,42,–,–
ACAGAUGCUGACAUGAGGAUCACCCAUGUUAGAUUGUUAUGUCAGGAUAUUAUCUGGCAACCAGAUGAGAAGGGACCAUCUGUU,–,–,15.6,7.31
ACAGCGUGAGGAUAUACAUGAGGAUCACCCAUGUAUGGCAGGUUAUCCUGUCGUGAGUGUAGAAGGCACGCUGU,17.4,58.9,–,–
ACAUACAUUCGAGGAUAUCGGUGAUUAAUUUUACGAGAAGGCGAUAUAAGAUAUAAUAUUUUAGACAUGAGGAUCACCCAUGUA,–,–,25.5,22.9
ACAUAGUGAGGAUAUGCUGCUCGUCACUUGCGUGAUGAGUAGCAGAAGGCACAUGAGGAUCACCCAUGUAAAGA,42.3,63.7,–,–
ACAUAGUUAGGAUAUGCUGCUCGUCACUUGCGUGAUGAGUAGCAGAAGGAACAUGAGGAUCACCCAUGUAAAAA,28.3,25.5,–,–
ACAUGACAAUCAGGAUAUCGACAUGAGGAUCACCCAUGUACGGGUGUCAAUCGAGAAGGGAUUGUAGCGCCAACUGAGACGUUU,78,110,–,–
ACAUGACAUGAGGAUCACCCAUGUGAGGAUAUGCGAAAAAAAAAAAAAAAAAAAAUUGGCAGAAGGCACAAAAU,167,180,–,–

Sequence,apparent Kd [1] [nM],apparent Kd [2] [nM],apparent Kd [3] [nM],apparent Kd [4] [nM]
ACAUGAGGAUCACCCAUGUAGAAUGAAGAAGGUACUAUAUAGAUAUACACCCUAUGUCUAUAUAGUAAGGAUAUUCUAAUAAUU,–,–,6.45,6.35
ACAUGAGGAUCACCCAUGUAGAAUGAAGAAGGUAGAUAAUUGUGUUUCACCCAUGUACAUAAAUCUAAGGAUAUUCUAAUAAUU,–,–,12.3,7.35
ACAUGAGGAUCACCCAUGUAUUUGUAGGAUAUACACAAUUAUUUAUUACUCUAAUUAAUAUGUUUGUAGAAGGACACUGCAUGA,11.5,11.9,–,–
ACAUGAGGAUCACCCAUGUCACUUUUACAUGGGUAUAUAAGCGAGGAUAUGCAUAUACCCUGGGUGCAGAAGGCGCUUUUUUAA,74.5,105,–,–
ACAUGAGGAUCACCCAUGUGACAAGAAUGGCUGAUACAGAGACAGGAUAUAGGUGCAUAUCUAACCUAGAAGGGUCAUGACUGG,35.2,31.9,–,–
ACAUGAGGAUCACCCAUGUGAUGAUCUUCCAUGUCAUAUUUCAGAAGGCUCGCAUGUUUAAUGAGAGAGGAUAUGGAAUAUGCG,701,386,–,–
ACAUGAGGAUCACCCAUGUGGAGUGAAGAAGGUAGAUACUUAUGACUCUCCCAUGUACAUAGGACUGAGGAUAUUCUAAUAAUU,–,–,30.8,24
ACAUGAGGAUCACCCAUGUUAUCAGGGACUUCAAUUAUUUCUAGAAGGCUGUUUACUUGUUAGUCAGAGGAUAUAGAAUUAAAU,14.5,15.9,–,–
ACAUGAGGAUCACCCAUGUUAUCAGGGACUUCAAUUAUUUGUAGAAGGCUGUUUUCUUGUAAGUCAGAGGAUAUACAAUUAAAU,11.9,14.3,–,–
ACAUGAGGAUCACCCAUGUUAUCCGGGACUUCAAUUGUUUCUAGAAGGCUGUUUACUUGUUAGUCAGAGGAUAUAGAAUCAAAU,10.7,11.4,–,–
ACAUGAGGAUCUCCCAUGUAAAAUUAGGAUAUAUAACUACACAUGAGGAUCACCCAUGUUUAACCGUAGAAGGGAUAAAUAAUU,–,–,986,1020
ACAUGAGGAUCUCCCAUGUAAAAUUAGGAUAUAUGACUGCACAUGAGGAUCACCCAUGUUCUACCGUAGAAGGGAUAAAUAAUU,–,–,516,427
ACAUGCGGAUGAGGAUAUUCAUUCAUGAGGAUAGAAGAAGGCAUACAUGAGGAUCACCCAUGUAUACGCAUGAGGAUCCCUUAU,24.8,32.7,–,–
ACAUGGUAGUAGAAGGGUAUUACUUUAGAUACAACCAUUUGUAUUGUUUAUACAGGAUAUGCUUACAUGAGGAUCACCCAUGUU,11.3,11.1,–,–
ACAUGGUAUGUCAGGAUAUCUAACCGCAACGUUCUAGAGAAGGGACAUGAGGAUCACCCAUGUACGUUGUAAGA,54.3,117,–,–
ACAUGUUUUGUAGGAUAUCACUUGUUAUGUUAUAUAUUUGUUAUAAUCUAUUGAGAAGGACAUUUACAUGAGGAUCACCCAUGU,8.83,7.08,–,–
ACCAAUGGAGGAUAUACAUGAGGAUCACCCAUGUUUAUCCUACAUAGGUGAAAAAUAUGUAGAAGGCCAUUGGA,17,20.5,–,–
ACCACGGGAGGAUAUACAUGAGGAUCACCCAUGUCAACUCCACGUGCCCACGUCCUCUGUAGAAGGCCCUACAU,16,24.3,–,–
ACCAUACAUGAGGAUCACCCAUGUUAGGAUAUGAGAGACCCACAUAGUCCUGGUAGCAUCAGAAGGAGCAGGGU,20.6,23.7,–,–
ACCAUUUACUAAUUAUCUAUACAUGAGGAUCACCCAUGUUAUGAGGAUAUCAUCGUGAAACACGAUGAGAAGGUAUAGCAUUCG,18.1,22.1,–,–
ACCAUUUACUAAUUGUCUAUACAUGAGGAUCACCCAUGUUAUGAGGAUAUCAUCGUGAAACACGAUGAGAAGGCAUAGCAUUCG,64.5,213,–,–
ACCCAGUUUUGCACUACAUGAGGAUCACCCAUGUGAGCGAGCAGAAGGACGAUGGGUGGAAAAUCGUAGGAUAUGCACUGGGCU,–,–,44.8,12.3
ACCGAACAUGAGGAUCACCCAUGUGAGGAUAUAGACGCGUAUUUAACGCGUAACAAAACUAGAAGGCACUGGGC,27.2,16.1,–,–
ACCGAGACAGAAGGAUAUACAUUGGUUACGCUGUUCGCGUCCUCGACCACAUGAGGAUCACCCAUGUAGAAGGUUUGUAGCGCG,16.5,42.7,–,–
ACCGAUAGAGGAUAUACAGGUCGAUACAUGAGGAUCACCCAUGUUACCCUCGGUACACCCGUAGAAGGUUGUGGCU,263,248,–,–
ACCGGGUGUCACGUAUUACCGACAUGAGGAUCACCCAUGUAGGAGGAUAUGCAGACCGACAUAAAGCAGAAGGCCUACGUUUUC,6.72,35.8,–,–
ACCGGUGUAGGAUAUAUCUGGGAUGAAGAUGAUCCUGCUAAACAUGAGGAUCACCCAUGUAGAAGGAUGCCUGG,83.6,178,–,–
